Experimental data published in ChEMBL document CHEMBL2311539, “3,6-Diamino-4-(2-halophenyl)-2-benzoylthieno[2,3-b]pyridine-5-carbonitriles are selective inhibitors of Plasmodium falciparum glycogen synthase kinase-3” (J Med Chem, 2013).
pEC50, pIC50: −log10 of the molar value.

Assays:
[1] = Inhibition of Plasmodium falciparum recombinant His6-tagged GSK-3 expressed in Escherichia coli using GS-1 peptide as substrate after 30 mins by scintillation counting analysis in presence of gamma-33P-ATP
In short: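 His6-tagged recombinant GSK-3 expressed in E. coli (TOP10/pBAD-Thio-TOPO for P. falciparum and T. gondii, arabinose-induced; BL21(DE3)-pRARE2/pET15 for C. parvum, IPTG at 15 °C), Ni-NTA purified. Assayed with 40 μM GS-1 phosphopeptide, 15 μM γ-33P-ATP in pH 7.5 Tris buffer with MgCl2, EGTA, DTT, heparin, BSA; 30 min, 30 °C; P81 paper, phosphoric acid washes, scintillation counting. DMSO controls; dose-response IC50, triplicate points.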

Plasmodium falciparum [2] = experiment: Antiplasmodial activity against Plasmodium falciparum after 72 hrs by luciferase reporter gene assay; assay type: functional, organism-based; details: 48 h, in the assay text read “48 hrs” for “72 hrs”
In short: (§1)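 NF54:LUC P. falciparum erythrocytic stages (luciferase under hrp2 promoter) at 3% parasitemia, 25% hematocrit; compounds in RPMI-1640 with 1% DMSO, triplicate wells; untreated, DMSO-only and non-luciferase NF54 blank wells. […] Bright-Glo lysis, luminescence read.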

Plasmodium falciparum [3] = experiment: Antiplasmodial activity against Plasmodium falciparum at 15 uM after 72 hrs by luciferase reporter gene assay; assay type: functional; in short: as §1
[4] = molecular target: RAC-alpha serine/threonine-protein kinase (Homo sapiens) (UniProt P31749); experiment: Inhibition of PKB alpha (unknown origin) at 10 uM
In short: (§2)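 Dundee human kinase selectivity panel (77 kinases); test compound at 1 and 10 μM, percentage kinase inhibition recorded.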

[5] = molecular target: Serine/threonine-protein kinase PAK 4 (Homo sapiens) (UniProt O96013); experiment: Inhibition of PAK4 (unknown origin) at 10 uM; in short: as §2
[6] = molecular target: Mitogen-activated protein kinase 14 (Homo sapiens) (UniProt Q16539); experiment: Inhibition of P38alpha MAPK (unknown origin) at 10 uM; in short: as §2
[7] = molecular target: Dual specificity mitogen-activated protein kinase kinase 1 (Homo sapiens) (UniProt Q02750); experiment: Inhibition of MKK1 (unknown origin) at 10 uM; in short: as §2
[8] = molecular target: MAP kinase-activated protein kinase 2 (Homo sapiens) (UniProt P49137); experiment: Inhibition of MAPKAP-K2 (unknown origin) at 10 uM; in short: as §2
[9] = molecular target: Insulin receptor (Homo sapiens) (UniProt P06213); experiment: Inhibition of IR-HIS (unknown origin) at 10 uM; in short: as §2
[10] = molecular target: T1, Inhibitor of nuclear factor kappa-B kinase subunit epsilon (Homo sapiens) (UniProt Q14164); experiment: Inhibition of IKK-epsilon (unknown origin) at 10 uM; in short: as §2
T1 sequence (whole entry): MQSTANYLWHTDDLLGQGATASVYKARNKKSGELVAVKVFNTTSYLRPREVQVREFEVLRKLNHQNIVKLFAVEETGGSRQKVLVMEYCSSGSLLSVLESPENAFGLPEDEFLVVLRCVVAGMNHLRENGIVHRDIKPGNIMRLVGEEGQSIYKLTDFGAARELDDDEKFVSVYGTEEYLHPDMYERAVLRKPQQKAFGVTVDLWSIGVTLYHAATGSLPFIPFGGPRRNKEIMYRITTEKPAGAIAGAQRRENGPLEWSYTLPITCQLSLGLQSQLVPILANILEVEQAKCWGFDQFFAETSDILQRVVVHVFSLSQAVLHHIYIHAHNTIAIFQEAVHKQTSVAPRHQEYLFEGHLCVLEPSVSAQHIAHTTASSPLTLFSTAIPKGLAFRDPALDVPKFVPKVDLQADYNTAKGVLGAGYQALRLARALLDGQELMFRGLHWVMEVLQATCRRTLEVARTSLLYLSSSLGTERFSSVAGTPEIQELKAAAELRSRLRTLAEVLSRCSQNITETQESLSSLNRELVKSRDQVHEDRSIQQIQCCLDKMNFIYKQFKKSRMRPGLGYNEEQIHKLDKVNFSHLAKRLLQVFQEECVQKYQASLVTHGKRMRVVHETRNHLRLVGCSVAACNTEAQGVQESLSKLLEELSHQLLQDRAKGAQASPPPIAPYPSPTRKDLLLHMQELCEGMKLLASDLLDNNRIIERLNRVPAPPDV

[11] = molecular target: Serine/threonine-protein kinase Chk2 (Homo sapiens) (UniProt O96017); experiment: Inhibition of CHK2 (unknown origin) at 10 uM; in short: as §2
[12] = molecular target: Calcium/calmodulin-dependent protein kinase type 1 (Homo sapiens) (UniProt Q14012); experiment: Inhibition of CAMK1 (unknown origin) at 10 uM; in short: as §2
[13] = molecular target: Tyrosine-protein kinase BTK (Homo sapiens) (UniProt Q06187); experiment: Inhibition of BTK (unknown origin) at 10 uM; in short: as §2
[14] = molecular target: T2, Serine/threonine-protein kinase BRSK2 (Homo sapiens) (UniProt Q8IWQ3); experiment: Inhibition of BRSK2 (unknown origin) at 10 uM; in short: as §2
T2 sequence (whole entry): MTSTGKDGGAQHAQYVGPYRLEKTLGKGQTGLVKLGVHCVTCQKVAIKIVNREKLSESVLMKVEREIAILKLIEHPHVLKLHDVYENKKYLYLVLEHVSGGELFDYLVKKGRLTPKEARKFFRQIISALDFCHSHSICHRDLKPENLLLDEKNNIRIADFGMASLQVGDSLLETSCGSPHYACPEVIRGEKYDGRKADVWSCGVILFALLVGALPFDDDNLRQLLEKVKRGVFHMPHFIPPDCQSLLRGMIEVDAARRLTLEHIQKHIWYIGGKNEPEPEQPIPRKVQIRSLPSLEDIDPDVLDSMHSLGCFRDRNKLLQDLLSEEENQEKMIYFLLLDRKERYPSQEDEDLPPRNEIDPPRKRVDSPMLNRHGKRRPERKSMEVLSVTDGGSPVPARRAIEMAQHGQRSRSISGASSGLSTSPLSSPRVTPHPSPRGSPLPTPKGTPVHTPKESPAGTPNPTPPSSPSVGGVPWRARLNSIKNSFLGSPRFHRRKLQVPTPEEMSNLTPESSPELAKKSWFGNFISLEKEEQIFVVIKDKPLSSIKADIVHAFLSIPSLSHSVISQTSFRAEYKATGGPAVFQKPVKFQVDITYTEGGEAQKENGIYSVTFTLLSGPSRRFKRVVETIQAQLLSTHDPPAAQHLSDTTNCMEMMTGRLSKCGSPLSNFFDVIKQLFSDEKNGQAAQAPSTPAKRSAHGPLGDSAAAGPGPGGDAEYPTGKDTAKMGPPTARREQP

[15] = Inhibition of Leishmania donovani GSK-3
[16] = Inhibition of Trypanosoma brucei GSK-3
[17] = Inhibition of Trypanosoma cruzi GSK-3

Chain of Insulin receptor (Homo sapiens) (P06213 28-758 limits assumed): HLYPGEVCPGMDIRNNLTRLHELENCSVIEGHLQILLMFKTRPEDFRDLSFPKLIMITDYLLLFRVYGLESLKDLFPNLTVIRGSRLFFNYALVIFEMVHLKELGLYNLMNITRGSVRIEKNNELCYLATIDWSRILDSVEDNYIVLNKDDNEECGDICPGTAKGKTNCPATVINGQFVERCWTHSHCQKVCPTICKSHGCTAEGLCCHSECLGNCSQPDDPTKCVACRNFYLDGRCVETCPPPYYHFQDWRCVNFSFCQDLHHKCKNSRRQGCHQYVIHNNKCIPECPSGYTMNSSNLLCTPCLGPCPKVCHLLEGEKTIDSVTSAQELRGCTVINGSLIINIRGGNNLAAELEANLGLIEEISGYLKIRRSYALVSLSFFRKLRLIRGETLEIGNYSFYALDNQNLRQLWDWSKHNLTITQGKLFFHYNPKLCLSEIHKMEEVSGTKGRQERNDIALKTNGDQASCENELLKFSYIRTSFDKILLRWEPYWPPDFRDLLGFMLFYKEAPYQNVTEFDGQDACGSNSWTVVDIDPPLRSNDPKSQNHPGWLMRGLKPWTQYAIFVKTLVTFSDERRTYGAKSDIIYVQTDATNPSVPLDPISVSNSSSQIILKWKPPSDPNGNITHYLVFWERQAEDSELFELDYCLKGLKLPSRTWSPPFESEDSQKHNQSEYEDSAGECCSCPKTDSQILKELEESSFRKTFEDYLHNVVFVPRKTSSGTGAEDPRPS
Chain of Insulin receptor (Homo sapiens) (P06213 763-1382 limits assumed): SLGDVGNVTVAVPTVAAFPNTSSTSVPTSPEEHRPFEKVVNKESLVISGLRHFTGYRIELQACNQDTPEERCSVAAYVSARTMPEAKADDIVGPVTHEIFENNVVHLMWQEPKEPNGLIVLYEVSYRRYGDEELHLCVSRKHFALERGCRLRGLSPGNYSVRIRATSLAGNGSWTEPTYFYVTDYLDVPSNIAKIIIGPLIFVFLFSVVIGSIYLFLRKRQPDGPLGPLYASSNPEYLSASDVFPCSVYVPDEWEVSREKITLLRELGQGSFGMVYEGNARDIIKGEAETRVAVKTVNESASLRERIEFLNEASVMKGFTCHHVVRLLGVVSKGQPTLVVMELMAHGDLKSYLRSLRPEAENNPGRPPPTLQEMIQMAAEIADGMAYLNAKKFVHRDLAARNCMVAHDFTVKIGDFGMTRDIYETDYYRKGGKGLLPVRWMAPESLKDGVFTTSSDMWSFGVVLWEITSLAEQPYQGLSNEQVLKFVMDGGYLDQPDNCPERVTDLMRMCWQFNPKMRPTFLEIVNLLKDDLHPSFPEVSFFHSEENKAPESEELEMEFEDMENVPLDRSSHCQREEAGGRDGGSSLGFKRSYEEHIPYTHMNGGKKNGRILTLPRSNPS
Chain of Serine/threonine-protein kinase Chk2 (Homo sapiens) (O96017 whole entry): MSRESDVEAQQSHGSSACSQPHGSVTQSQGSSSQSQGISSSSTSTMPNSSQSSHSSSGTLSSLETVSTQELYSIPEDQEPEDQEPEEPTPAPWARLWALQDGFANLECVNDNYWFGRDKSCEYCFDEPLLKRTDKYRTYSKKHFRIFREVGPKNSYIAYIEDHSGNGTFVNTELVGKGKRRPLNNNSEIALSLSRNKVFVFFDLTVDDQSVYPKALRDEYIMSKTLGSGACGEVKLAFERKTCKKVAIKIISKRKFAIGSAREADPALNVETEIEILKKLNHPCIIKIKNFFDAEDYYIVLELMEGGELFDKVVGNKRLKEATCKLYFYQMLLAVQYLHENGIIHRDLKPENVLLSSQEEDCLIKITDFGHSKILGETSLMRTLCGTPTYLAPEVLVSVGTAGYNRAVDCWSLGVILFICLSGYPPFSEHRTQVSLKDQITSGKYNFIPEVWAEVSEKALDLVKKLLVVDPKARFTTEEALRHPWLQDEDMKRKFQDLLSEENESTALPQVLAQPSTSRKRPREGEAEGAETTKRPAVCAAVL
Chain of Serine/threonine-protein kinase PAK 4 (Homo sapiens) (O96013 whole entry, looked up): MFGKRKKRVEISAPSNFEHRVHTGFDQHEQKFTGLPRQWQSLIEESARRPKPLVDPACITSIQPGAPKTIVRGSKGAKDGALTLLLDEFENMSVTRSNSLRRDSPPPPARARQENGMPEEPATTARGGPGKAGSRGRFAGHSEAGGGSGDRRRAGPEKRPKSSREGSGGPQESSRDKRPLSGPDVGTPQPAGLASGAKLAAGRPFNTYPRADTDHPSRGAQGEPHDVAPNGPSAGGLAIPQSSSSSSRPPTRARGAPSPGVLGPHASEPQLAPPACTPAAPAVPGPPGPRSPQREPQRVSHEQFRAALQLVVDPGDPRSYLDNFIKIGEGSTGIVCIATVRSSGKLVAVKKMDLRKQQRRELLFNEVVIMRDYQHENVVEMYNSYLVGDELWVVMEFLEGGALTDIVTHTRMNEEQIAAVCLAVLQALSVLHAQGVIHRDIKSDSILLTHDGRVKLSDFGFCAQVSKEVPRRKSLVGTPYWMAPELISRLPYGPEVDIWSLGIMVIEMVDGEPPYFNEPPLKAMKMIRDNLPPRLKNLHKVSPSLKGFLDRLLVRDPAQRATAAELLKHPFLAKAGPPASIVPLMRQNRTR
Chain of Dual specificity mitogen-activated protein kinase kinase 1 (Homo sapiens) (Q02750 whole entry): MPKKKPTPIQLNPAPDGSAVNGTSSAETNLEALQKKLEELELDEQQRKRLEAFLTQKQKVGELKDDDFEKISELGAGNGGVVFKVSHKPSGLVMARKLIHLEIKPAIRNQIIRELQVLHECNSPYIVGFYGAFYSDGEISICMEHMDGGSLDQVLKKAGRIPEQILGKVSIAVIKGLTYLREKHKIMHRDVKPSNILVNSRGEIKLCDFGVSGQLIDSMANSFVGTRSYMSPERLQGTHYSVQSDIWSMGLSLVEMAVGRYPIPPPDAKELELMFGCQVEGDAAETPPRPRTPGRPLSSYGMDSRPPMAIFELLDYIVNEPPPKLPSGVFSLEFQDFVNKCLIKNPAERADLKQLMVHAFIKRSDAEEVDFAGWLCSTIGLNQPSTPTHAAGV
Chain of MAP kinase-activated protein kinase 2 (Homo sapiens) (P49137 whole entry, looked up): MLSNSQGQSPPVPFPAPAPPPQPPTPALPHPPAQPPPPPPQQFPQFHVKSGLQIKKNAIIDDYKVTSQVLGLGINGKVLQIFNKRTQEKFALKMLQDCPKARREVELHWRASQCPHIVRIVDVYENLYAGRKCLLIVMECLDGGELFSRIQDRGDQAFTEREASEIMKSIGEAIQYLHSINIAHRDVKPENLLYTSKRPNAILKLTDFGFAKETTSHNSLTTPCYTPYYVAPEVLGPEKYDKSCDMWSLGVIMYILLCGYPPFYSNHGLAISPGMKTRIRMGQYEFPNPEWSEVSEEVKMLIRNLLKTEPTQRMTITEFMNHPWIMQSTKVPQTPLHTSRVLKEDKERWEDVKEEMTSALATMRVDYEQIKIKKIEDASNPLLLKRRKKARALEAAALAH
Chain of Mitogen-activated protein kinase 14 (Homo sapiens) (Q16539 whole entry): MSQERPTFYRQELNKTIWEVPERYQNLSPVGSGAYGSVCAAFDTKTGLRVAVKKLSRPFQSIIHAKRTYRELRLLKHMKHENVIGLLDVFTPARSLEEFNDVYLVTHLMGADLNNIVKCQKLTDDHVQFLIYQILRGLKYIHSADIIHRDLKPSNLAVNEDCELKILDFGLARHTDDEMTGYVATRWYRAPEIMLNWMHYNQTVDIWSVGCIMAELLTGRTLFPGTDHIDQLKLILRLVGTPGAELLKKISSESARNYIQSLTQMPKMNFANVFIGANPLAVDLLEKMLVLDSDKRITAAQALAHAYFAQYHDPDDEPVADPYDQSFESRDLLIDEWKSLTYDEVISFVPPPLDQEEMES
Chain of Tyrosine-protein kinase BTK (Homo sapiens) (Q06187 whole entry): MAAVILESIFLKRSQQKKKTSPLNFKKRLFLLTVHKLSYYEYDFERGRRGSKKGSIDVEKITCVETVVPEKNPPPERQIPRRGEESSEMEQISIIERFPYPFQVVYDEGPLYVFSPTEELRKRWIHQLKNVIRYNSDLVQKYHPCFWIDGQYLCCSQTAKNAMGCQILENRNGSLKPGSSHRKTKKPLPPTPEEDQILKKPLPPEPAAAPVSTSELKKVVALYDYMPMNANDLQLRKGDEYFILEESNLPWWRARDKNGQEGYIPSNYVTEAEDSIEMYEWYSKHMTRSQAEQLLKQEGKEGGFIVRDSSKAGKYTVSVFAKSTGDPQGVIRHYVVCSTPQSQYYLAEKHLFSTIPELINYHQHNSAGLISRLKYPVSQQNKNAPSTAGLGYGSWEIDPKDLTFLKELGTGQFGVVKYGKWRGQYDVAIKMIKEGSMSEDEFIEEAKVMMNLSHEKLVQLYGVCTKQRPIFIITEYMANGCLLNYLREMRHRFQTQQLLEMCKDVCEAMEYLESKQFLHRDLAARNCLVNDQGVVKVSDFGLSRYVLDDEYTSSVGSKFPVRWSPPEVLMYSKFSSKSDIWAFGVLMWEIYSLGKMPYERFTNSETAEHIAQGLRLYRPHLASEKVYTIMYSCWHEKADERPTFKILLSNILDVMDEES
Chain of Calcium/calmodulin-dependent protein kinase type 1 (Homo sapiens) (Q14012 whole entry, looked up): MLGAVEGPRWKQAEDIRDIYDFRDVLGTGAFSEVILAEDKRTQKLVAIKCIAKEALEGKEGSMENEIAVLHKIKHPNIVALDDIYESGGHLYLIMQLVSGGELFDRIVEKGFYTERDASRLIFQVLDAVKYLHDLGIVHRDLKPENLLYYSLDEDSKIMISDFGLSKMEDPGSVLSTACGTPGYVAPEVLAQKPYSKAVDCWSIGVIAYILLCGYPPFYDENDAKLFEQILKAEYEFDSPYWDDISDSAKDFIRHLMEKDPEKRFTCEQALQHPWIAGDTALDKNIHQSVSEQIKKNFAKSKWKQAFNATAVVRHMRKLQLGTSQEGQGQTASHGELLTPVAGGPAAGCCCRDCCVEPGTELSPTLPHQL

pIC50 [1]: 6.32 | pEC50 (Plasmodium falciparum [2]): 5.26 | inhibition [4]: > 80% | inhibition [5]: > 50% | inhibition [6]: > 50% | inhibition [7]: > 50% | inhibition [8]: > 50% | inhibition [9]: > 50% | inhibition [10]: > 50% | inhibition [11]: > 50% | inhibition [12]: > 50% | inhibition [13]: > 50% | inhibition [14]: > 50% | pIC50 [15]: 4.14
Compound: N#Cc1c(N)nc2sc(C(=O)c3cccc(Cl)c3)c(N)c2c1-c1ccccc1Cl
inhibition at 15 µM (Plasmodium falciparum [3]): 100% | pIC50 [16]: < 4.00 | pIC50 [17]: < 4.00
